Assay results published in publication PMC7115590 (European Journal of Medicinal Chemistry, 2012).

Legend:
[1] = tested on: HBsAg (hepatitis B surface antigen) secretion; assay: Inhibition of HBsAg secretion in HepG 2.2.15 cells; assay type: cell-based; details: Hepatitis B virus, HepG2.2.15, read-out: HBsAg IC50
HBV DNA replication = assay: Inhibition of HBV DNA replication in HepG 2.2.15 cells; assay type: cell-based; details: Hepatitis B virus, HepG2.2.15, read-out: DNA replication IC50
Cytotoxicity = assay type: cell-based; details: human, HepG 2.2.15 cells
Kunming mice = assay: Acute toxicity in mice, single oral dose, 14 days observation; assay type: in vivo; details: for No. of dead, 1–7 day / No. of dead, 8–14 day / Total death / mortality: 10 mice; for Body weight, 0 day: group average
Method in brief: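 Male and female Kunming mice (21 ± 2 g) were randomised into 4 groups of 10 (5 male + 5 female). Each group received one oral dose of test compound at 0, 50, 250 or 1250 mg/kg; the 0 group got the same volume of physiological saline. Mice had free food and water at 25 ± 1 °C on a 12-h light/dark cycle. Survival and body weight were recorded up to 14 days.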

SMILES	IC50 [1] [µM]	IC50 (HBV DNA replication) [µM]	CC50 (Cytotoxicity) [µM]	No. of dead, 1–7 day (Kunming mice; 50 mg/kg oral)	No. of dead, 8–14 day (Kunming mice; 50 mg/kg oral)	Total death (Kunming mice; 50 mg/kg oral)	mortality (Kunming mice; 50 mg/kg oral)	Body weight, 0 day (Kunming mice; 50 mg/kg oral) [g]	No. of dead, 1–7 day (Kunming mice; 250 mg/kg oral)	No. of dead, 8–14 day (Kunming mice; 250 mg/kg oral)	Total death (Kunming mice; 250 mg/kg oral)	mortality (Kunming mice; 250 mg/kg oral)	Body weight, 0 day (Kunming mice; 250 mg/kg oral) [g]	No. of dead, 1–7 day (Kunming mice; 1250 mg/kg oral)	No. of dead, 8–14 day (Kunming mice; 1250 mg/kg oral)	Total death (Kunming mice; 1250 mg/kg oral)	mortality (Kunming mice; 1250 mg/kg oral)	Body weight, 0 day (Kunming mice; 1250 mg/kg oral) [g]	survival and abnormality of mice up to 14 days post administration (Kunming mice; single oral dose at 50, 250 and 1250 mg/kg, Kunming mice of both genders)
CC(=O)[C@]1(O)CC[C@@]2(O)[C@]1(C)[C@H](OC(=O)/C=C(\C)C(C)C)C[C@@H]1[C@@]3(C)CC[C@H](O)CC3=CC[C@]12O [Compound 1, caudatin]	143	40.6	245																
COc1cc(/C=C/C(=O)O[C@H]2CC[C@@]3(C)C(=CC[C@]4(O)[C@@H]3C[C@@H](OC(=O)/C=C(\C)C(C)C)[C@@]3(C)[C@]4(O)CC[C@@]3(O)C(C)=O)C2)cc(OC)c1OC [Compound 18, 3-O-(3,4,5-Trimethoxy)cinnamoyl caudatin]				0	0	0/0	0/0	22.4	0	0	0/0	0/0	22.3	0	0	0/0	0/0	22.6	no dies and abnormality were observed
